Source: ChEMBL document CHEMBL1629494, “New amino acid esters of salicylanilides active against MDR-TB and other microbes” (Eur J Med Chem, 2010)
Converted amounts (≈) assume the structure as drawn.

Legend:
Type in all cases: functional
Enterococcus sp. [1] = assay: Antibacterial activity against Enterococcus sp. J14365/08 after 48 hrs by broth microdilution method; settings: J14365/08, 48 h
Procedure, shortened: (§1)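 Broth microdilution following […], with twofold compound dilutions in Mueller-Hinton bouillon. Incubated 24 and 48 h at 35 °C in the dark in a humid atmosphere. MIC (IC80) was taken as ≥80% growth reduction versus control, read visually and photometrically.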

Escherichia coli [2] = assay: Antibacterial activity against Escherichia coli CCM 4517 after 24 hrs by broth microdilution method; settings: CCM 4517, 24 h; procedure, shortened: as §1
Escherichia coli [3] = assay: Antibacterial activity against Escherichia coli CCM 4517 after 48 hrs by broth microdilution method; settings: CCM 4517, 48 h; procedure, shortened: as §1
Klebsiella pneumoniae [4] = assay: Antibacterial activity against Klebsiella pneumoniae D11750/08 after 24 hrs by broth microdilution method; settings: D11750/08, 24 h; procedure, shortened: as §1
Klebsiella pneumoniae [5] = assay: Antibacterial activity against Klebsiella pneumoniae D11750/08 after 48 hrs by broth microdilution method; settings: D11750/08, 48 h; procedure, shortened: as §1
Candida albicans [6] = assay: Antifungal activity against Candida albicans ATCC 44859 after 24 hrs by broth microdilution method; settings: ATCC 44859, 24 h
Candida albicans [7] = assay: Antifungal activity against Candida albicans ATCC 44859 after 48 hrs by broth microdilution method; settings: ATCC 44859, 48 h
Candida tropicalis [8] = assay: Antifungal activity against Candida tropicalis 156 after 24 hrs by broth microdilution method; settings: Candida tropicalis, 156, 24 h
Candida tropicalis [9] = assay: Antifungal activity against Candida tropicalis 156 after 48 hrs by broth microdilution method; settings: Candida tropicalis, 156, 48 h
Pichia kudriavzevii [10] = assay: Antifungal activity against Candida krusei E28 after 24 hrs by broth microdilution method; settings: E28, 24 h
Pichia kudriavzevii [11] = assay: Antifungal activity against Candida krusei E28 after 48 hrs by broth microdilution method; settings: E28, 48 h
Nakaseomyces glabratus [12] = assay: Antifungal activity against Candida glabrata 20/I after 24 hrs by broth microdilution method
Nakaseomyces glabratus [13] = assay: Antifungal activity against Candida glabrata 20/I after 48 hrs by broth microdilution method
Trichosporon beigelii [14] = assay: Antifungal activity against Trichosporon beigelii 1188 after 24 hrs by broth microdilution method; settings: Trichosporon beigelii, 1188, 24 h
Trichosporon beigelii [15] = assay: Antifungal activity against Trichosporon beigelii 1188 after 48 hrs by broth microdilution method; settings: Trichosporon beigelii, 1188, 48 h
Aspergillus fumigatus [16] = assay: Antifungal activity against Aspergillus fumigatus 231 after 24 hrs by broth microdilution method; settings: Aspergillus fumigatus, 231, 24 h
Aspergillus fumigatus [17] = assay: Antifungal activity against Aspergillus fumigatus 231 after 48 hrs by broth microdilution method; settings: Aspergillus fumigatus, 231, 48 h
Lichtheimia corymbifera [18] = assay: Antifungal activity against Absidia corymbifera 272 after 24 hrs by broth microdilution method; settings: Lichtheimia corymbifera, 272, 24 h
Lichtheimia corymbifera [19] = assay: Antifungal activity against Absidia corymbifera 272 after 48 hrs by broth microdilution method; settings: Lichtheimia corymbifera, 272, 48 h
[20] = test system: Trichophyton mentagrophytes; assay: Antifungal activity against Trichophyton mentagrophytes after 24 hrs by broth microdilution method
[21] = test system: Trichophyton mentagrophytes; assay: Antifungal activity against Trichophyton mentagrophytes after 48 hrs by broth microdilution method
[22] = test system: Mycobacterium tuberculosis; assay: Antimycobacterial activity against drug-sensitive Mycobacterium tuberculosis
Mycobacterium avium [23] = assay: Antimycobacterial activity against Mycobacterium avium
Mycobacterium kansasii [24] = assay: Antimycobacterial activity against Mycobacterium kansasii
[25] = test system: Mycobacterium tuberculosis; assay: Antimycobacterial activity against Mycobacterium tuberculosis H37Rv 331/88 after 14 days by micromethod; settings: H37Rv 331/88, 336 h
Procedure, shortened: (§2)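 Micromethod in Sula semisynthetic medium, with compounds added as DMSO solutions at 1000, 500, 250, 125, 62, 32, 16, 8, 4, 2, 1, 0.5, 0.25. Inoculum dilutions: H37Rv 10^-3; M. avium 330/88 10^-5; M. kansasii 235/80 10^-4; M. kansasii 6509/96 10^-5. Incubated at 37 °C, read at 14 and 21 days, and at 7 days for M. kansasii. MIC was the lowest concentration inhibiting growth.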

[26] = test system: Mycobacterium tuberculosis; assay: Antimycobacterial activity against Mycobacterium tuberculosis H37Rv 331/88 after 21 days by micromethod; settings: H37Rv 331/88, 504 h; procedure, shortened: as §2
Mycobacterium avium [27] = assay: Antimycobacterial activity against multidrug-resistant Mycobacterium avium 330/88 after 14 days by micromethod; settings: 330/88, 336 h; procedure, shortened: as §2
Mycobacterium avium [28] = assay: Antimycobacterial activity against multidrug-resistant Mycobacterium avium 330/88 after 21 days by micromethod; settings: 330/88, 504 h; procedure, shortened: as §2
Mycobacterium kansasii [29] = assay: Antimycobacterial activity against Mycobacterium kansasii 235/80 after 7 days by micromethod; settings: 235/80, 168 h; procedure, shortened: as §2
Mycobacterium kansasii [30] = assay: Antimycobacterial activity against Mycobacterium kansasii 235/80 after 14 days by micromethod; settings: 235/80, 336 h; procedure, shortened: as §2
Mycobacterium kansasii [31] = assay: Antimycobacterial activity against Mycobacterium kansasii 235/80 after 21 days by micromethod; settings: 235/80, 504 h; procedure, shortened: as §2
Mycobacterium kansasii [32] = assay: Antimycobacterial activity against Mycobacterium kansasii 6509/96 after 7 days by micromethod; settings: 6509/96, 168 h; procedure, shortened: as §2
Mycobacterium kansasii [33] = assay: Antimycobacterial activity against Mycobacterium kansasii 6509/96 after 14 days by micromethod; settings: 6509/96, 336 h; procedure, shortened: as §2
Mycobacterium kansasii [34] = assay: Antimycobacterial activity against Mycobacterium kansasii 6509/96 after 21 days by micromethod; settings: 6509/96, 504 h; procedure, shortened: as §2
Staphylococcus aureus [35] = assay: Antibacterial activity against Staphylococcus aureus CCM 4516/08 after 24 hrs by broth microdilution method; settings: CCM 4516/08, 24 h; procedure, shortened: as §1
Staphylococcus aureus [36] = assay: Antibacterial activity against Staphylococcus aureus CCM 4516/08 after 48 hrs by broth microdilution method; settings: CCM 4516/08, 48 h; procedure, shortened: as §1
Staphylococcus aureus [37] = assay: Antibacterial activity against methicillin-resistant Staphylococcus aureus H5996/08 after 24 hrs by broth microdilution method; settings: H5996/08, 24 h; procedure, shortened: as §1
Staphylococcus aureus [38] = assay: Antibacterial activity against methicillin-resistant Staphylococcus aureus H5996/08 after 48 hrs by broth microdilution method; settings: H5996/08, 48 h; procedure, shortened: as §1
[39] = test system: Staphylococcus epidermidis; assay: Antibacterial activity against Staphylococcus epidermidis H6966/08 after 24 hrs by broth microdilution method; settings: H6966/08, 24 h; procedure, shortened: as §1
[40] = test system: Staphylococcus epidermidis; assay: Antibacterial activity against Staphylococcus epidermidis H6966/08 after 48 hrs by broth microdilution method; settings: H6966/08, 48 h; procedure, shortened: as §1
Enterococcus sp. [41] = assay: Antibacterial activity against Enterococcus sp. J14365/08 after 24 hrs by broth microdilution method; settings: J14365/08, 24 h; procedure, shortened: as §1

## CC(=O)N[C@@H](Cc1ccccc1)C(=O)Oc1cc(Cl)ccc1C(=O)Nc1ccc(Cl)c(Cl)c1
Enterococcus sp. [1]
  MIC: > 125 µM
Escherichia coli [2]
  MIC: 125 µM (≈ 63.2 µg/mL)
Escherichia coli [3]
  MIC: > 125 µM
Klebsiella pneumoniae [4]
  MIC: > 125 µM
Klebsiella pneumoniae [5]
  MIC: > 125 µM
Candida albicans [6]
  MIC: 125 µM (≈ 63.2 µg/mL)
Candida albicans [7]
  MIC: > 125 µM
Candida tropicalis [8]
  MIC: 125 µM (≈ 63.2 µg/mL)
Candida tropicalis [9]
  MIC: > 125 µM
Pichia kudriavzevii [10]
  MIC: > 125 µM
Pichia kudriavzevii [11]
  MIC: > 125 µM
Nakaseomyces glabratus [12]
  MIC: > 125 µM
Nakaseomyces glabratus [13]
  MIC: > 125 µM
Trichosporon beigelii [14]
  MIC: 125 µM (≈ 63.2 µg/mL)
Trichosporon beigelii [15]
  MIC: > 125 µM
Aspergillus fumigatus [16]
  MIC: 125 µM (≈ 63.2 µg/mL)
Aspergillus fumigatus [17]
  MIC: > 125 µM
Lichtheimia corymbifera [18]
  MIC: 125 µM (≈ 63.2 µg/mL)
Lichtheimia corymbifera [19]
  MIC: > 125 µM
[20]
  MIC: 62.5 µM (≈ 31.6 µg/mL)
[21]
  MIC: > 125 µM
[22]
  MIC: 1 µM (≈ 0.506 µg/mL)
Mycobacterium avium [23]
  MIC: 1 µM (≈ 0.506 µg/mL)
Mycobacterium kansasii [24]
  MIC: 1 µM (≈ 0.506 µg/mL)
[25]
  MIC: 2 µM (≈ 1.01 µg/mL)
[26]
  MIC: 2 µM (≈ 1.01 µg/mL)
Mycobacterium avium [27]
  MIC: 8 µM (≈ 4.05 µg/mL)
Mycobacterium avium [28]
  MIC: 16 µM (≈ 8.09 µg/mL)
Mycobacterium kansasii [29]
  MIC: 4 µM (≈ 2.02 µg/mL)
Mycobacterium kansasii [30]
  MIC: 4 µM (≈ 2.02 µg/mL)
Mycobacterium kansasii [31]
  MIC: 4 µM (≈ 2.02 µg/mL)
Mycobacterium kansasii [32]
  MIC: 1 µM (≈ 0.506 µg/mL)
Mycobacterium kansasii [33]
  MIC: 2 µM (≈ 1.01 µg/mL)
Mycobacterium kansasii [34]
  MIC: 4 µM (≈ 2.02 µg/mL)
Staphylococcus aureus [35]
  MIC: 125 µM (≈ 63.2 µg/mL)
Staphylococcus aureus [36]
  MIC: > 125 µM
Staphylococcus aureus [37]
  MIC: 125 µM (≈ 63.2 µg/mL)
Staphylococcus aureus [38]
  MIC: > 125 µM
[39]
  MIC: 125 µM (≈ 63.2 µg/mL)
[40]
  MIC: > 125 µM
Enterococcus sp. [41]
  MIC: 125 µM (≈ 63.2 µg/mL)

## OC(Cn1cncn1)(Cn1cncn1)c1ccc(F)cc1F [FLUCONAZOLE]
Candida albicans [6]
  MIC: 0.06 µM (≈ 0.0184 µg/mL)
Candida albicans [7]
  MIC: 0.12 µM (≈ 0.0368 µg/mL)
Candida tropicalis [8]
  MIC: 0.12 µM (≈ 0.0368 µg/mL)
Candida tropicalis [9]
  MIC: > 125 µM
Pichia kudriavzevii [10]
  MIC: 3.91 µM (≈ 1.2 µg/mL)
Pichia kudriavzevii [11]
  MIC: 15.6 µM (≈ 4.78 µg/mL)
Nakaseomyces glabratus [12]
  MIC: 0.98 µM (≈ 0.3 µg/mL)
Nakaseomyces glabratus [13]
  MIC: 3.91 µM (≈ 1.2 µg/mL)
Trichosporon beigelii [14]
  MIC: 0.24 µM (≈ 0.0735 µg/mL)
Trichosporon beigelii [15]
  MIC: 0.48 µM (≈ 0.147 µg/mL)
Aspergillus fumigatus [16]
  MIC: > 125 µM
Aspergillus fumigatus [17]
  MIC: > 125 µM
Lichtheimia corymbifera [18]
  MIC: > 125 µM
Lichtheimia corymbifera [19]
  MIC: > 125 µM
[20]
  MIC: 1.95 µM (≈ 0.597 µg/mL)
[21]
  MIC: 3.91 µM (≈ 1.2 µg/mL)
